Measured values from ChEMBL document CHEMBL5625173, “Antimycobacterial pyridine carboxamides: From design to in vivo activity” (Eur J Med Chem, 2023).
pIC50: −log10 of the molar value. ≈ marks a conversion by molar mass, not a printed value.

Assays:
[1] = Cytotoxicity against human HepG2 cells assessed as inhibition of cell viability; format: toxicity, cell-based
[2] = tested on: Mycolicibacterium smegmatis; test: Antimycobacterial activity against Mycobacterium smegmatis by alamar blue staining based microplate analysis; format: functional
How it was run: (§1)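 Microplate Alamar Blue assay, one of six mycobacterial strains tested (Mtb H37Rv, Mtb H37Ra, M. kansasii, M. avium, M. smegmatis, M. aurum); value reported as MIC.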

[3] = tested on: Mycobacterium tuberculosis; test: Antimycobacterial activity against Mycobacterium tuberculosis H37Ra by alamar blue staining based microplate analysis; format: functional
How it was run: (§2)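 Microplate Alamar Blue assay. MIC values read at pH 6.6 (neutral). One acidic-pH test at pH 5.6 is footnoted separately.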

[4] = tested on: Mycobacterium kansasii; test: Antimycobacterial activity against Mycobacterium kansasii by alamar blue staining based microplate analysis; format: functional; how it was run: as §1
[5] = tested on: Mycobacterium avium; test: Antimycobacterial activity against Mycobacterium avium by alamar blue staining based microplate analysis; format: functional; how it was run: as §2
[6] = tested on: Mycobacterium tuberculosis; test: Antimycobacterial activity against Mycobacterium tuberculosis H37Rv by alamar blue staining based microplate analysis; format: functional; how it was run: as §2
[7] = tested on: Mycolicibacterium aurum; test: Antimycobacterial activity against Mycobacterium aurum by alamar blue staining based microplate analysis; format: functional; how it was run: as §1
[8] = Selectivity index, ratio of IC50 for cytotoxicity against human HepG2 cells to MIC for antimycobacterial activity against Mycobacterium tuberculosis H37Rv; format: toxicity, cell-based; conditions: read-out: Selectivity Index
[9] = Drug metabolism in human liver microsomes assessed as M1 metabolite formation at 90 uM incubated for 3 hrs; format: ADME, Microsome
How it was run: (§3)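 Phase I metabolite identification: ammonium salt of the compound (for solubility) or its lactone, 90 μM, incubated with human liver microsomes for 3 h; metabolites detected by HPLC-MS, positive ion mode, by m/z.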

[10] = Metabolic stability in human liver microsomes assessed as half life at 3 uM incubated for 45 mins by HPLC-MS analysis; format: ADME, Microsome
How it was run: (§4)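 Ammonium salt or lactone, 3 μM, incubated with human liver microsomes at physiological pH; reactions stopped at 0, 5, 15, 30 and 45 min and analysed by HPLC-MS; k, t1/2 and intrinsic clearance calculated from the HPLC-MS records.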

[11] = tested on: Mycobacterium tuberculosis; test: Antimycobacterial activity against Mycobacterium tuberculosis IZAK by alamar blue staining based microplate analysis; format: functional
[12] = tested on: Mycobacterium tuberculosis; test: Antimycobacterial activity against Mycobacterium tuberculosis MAT1 by alamar blue staining based microplate analysis; format: functional
[13] = Drug metabolism in human liver microsomes assessed as M2 metabolite formation at 90 uM incubated for 3 hrs; format: ADME, Microsome; how it was run: as §3
[14] = Metabolic stability in human liver microsomes assessed as intrinsic clearance at 3 uM incubated for 45 mins by HPLC analysis; format: ADME, Microsome; conditions: read-out: CLH; how it was run: as §4

Structure (SMILES)	pIC50 [1]	MIC [2] [µg/mL]	MIC [3] [µg/mL]	MIC [4] [µg/mL]	MIC [5] [µg/mL]	MIC [6] [µg/mL]	MIC [7] [µg/mL]	selectivity ratio [8]	Drug metabolism [9]	half-life at 3 µM [10] [h]	MIC [11] [µg/mL]	MIC [12] [µg/mL]	Drug metabolism [13]	microsomal CLint at 3 µM [14] [µL/min/mg]
O=C(Nc1cnccn1)c1ccncc1	< 3.00	≥ 500	≥ 500	> 100	> 100	> 100	≥ 500							
O=C(Nc1ccc(C(=O)O)c(O)c1)c1cccc(Cl)n1	< 3.00	125 (≈ 427 µM)	125 (≈ 427 µM)	> 100	100 (≈ 342 µM)	3.13 (≈ 10.7 µM)	125 (≈ 427 µM)	93.5						
O=C(Nc1cncc(Cl)n1)c1ccc(Cl)nc1	< 3.30	≥ 500	≥ 500	> 100	> 100	100 (≈ 372 µM)	≥ 500							
O=C(Nc1cnccn1)c1cccc(Cl)n1	< 3.60	≥ 500	≥ 500	50 (≈ 213 µM)	> 100	> 100	≥ 500							
COc1ccnc(C(=O)Nc2cnccn2)c1	< 3.60	≥ 250	≥ 250	50 (≈ 217 µM)	> 100	> 100	≥ 250							
NC(=O)c1cnccn1 [PYRAZINAMIDE]	< 3.00	≥ 500	≥ 500	> 100	> 100	> 100	≥ 500							
Cc1cc(C(=O)Nc2cncc(Cl)n2)ccn1	< 3.00	≥ 500	≥ 500	> 100	> 100	> 100	250 (≈ 1010 µM)							
O=C(O)c1ccc(NC(=O)c2ccc(Cl)nc2)cc1	< 3.60	≥ 500	62.5 (≈ 226 µM)	> 100	> 100	> 100	250 (≈ 904 µM)							
NNC(=O)c1ccncc1 [ISONIAZID]	< 3.00	15.6 (≈ 114 µM)	0.25 (≈ 1.82 µM)	12.5 (≈ 91.1 µM)	12.5 (≈ 91.1 µM)	0.2 (≈ 1.46 µM)	3.91 (≈ 28.5 µM)							
O=C(Nc1ccc(C(=O)O)c(O)c1)c1ccc2ccccc2n1	< 3.00	31.2 (≈ 101 µM)	31.2 (≈ 101 µM)	100 (≈ 324 µM)	100 (≈ 324 µM)	1.56 (≈ 5.06 µM)	15.6 (≈ 50.7 µM)	198	Metabolite_Detected	10.5	6.25 (≈ 20.3 µM)	12.5 (≈ 40.5 µM)	Metabolite_Detected	2.2
COc1ccnc(C(=O)Nc2ccc(C(=O)O)c(O)c2)c1	< 3.00	125 (≈ 434 µM)	31.2 (≈ 108 µM)	> 100	> 100	1.56 (≈ 5.41 µM)	62.5 (≈ 217 µM)	185						
Cc1cc(C(=O)Nc2ccc(C(=O)O)c(O)c2)ccn1	< 3.00	≥ 125	≥ 125	> 100	> 100	12.5 (≈ 45.9 µM)	≥ 125	21.8						
COc1ccnc(C(=O)Nc2cncc(Cl)n2)c1	< 3.30	≥ 500	≥ 500	> 100	> 100	> 100	250 (≈ 945 µM)							
O=C(Nc1cnccn1)c1ccc(C(F)(F)F)cn1	< 3.84	≥ 500	≥ 500	6.25 (≈ 23.3 µM)	> 100	50 (≈ 186 µM)	≥ 500							
O=C(Nc1cnccn1)c1ccc2ccccc2n1	< 4.00	≥ 125	≥ 125	> 100	> 100	> 100	≥ 125							
Cc1cc(C(=O)Nc2ccc(C(=O)O)c(O)c2)cc(Cl)n1	< 3.00	≥ 500	250 (≈ 815 µM)	> 100	> 100	50 (≈ 163 µM)	≥ 500							
O=C(O)c1ccc(NC(=O)c2cccc(Cl)n2)cc1	< 3.60	≥ 500	62.5 (≈ 226 µM)	> 100	> 100	> 100	250 (≈ 904 µM)							
